From ChEMBL document CHEMBL5712087, “Targeting bromodomain-containing protein 4 (BRD4) inhibits MYC expression in colorectal cancer cells” (Neoplasia, 2019)
The source made the active and inactive calls. The rule behind the calls is not given here.

What was measured:
[1] = molecular target: T1, von Hippel-Lindau disease tumor suppressor/Bromodomain-containing protein 4 (Homo sapiens) (UniProt O60885+P40337); test: PROTAC activity at BRD4/VHL E3 ligase in human LS174T cells assessed as decrease in BRD4 protein degradation at 5 to 10 uM for 24 hrs by Western blot analysis; type: cell-based; conditions: dose 5-10 µM
How it was run: (§1)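 Eight CRC lines, including LS174t (RPMI 1640) and SW480 (DMEM/HamsF12), all with 10% FCS, were treated with PROTAC at 5 and 10 µM. BRD4 and MYC proteins were detected by immunoblot (RIPA lysate, 15 µg, 10% gel, primary 1:1,000 overnight at 4 °C), with GAPDH/β-actin as loading control.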

[2] = molecular target: T1, von Hippel-Lindau disease tumor suppressor/Bromodomain-containing protein 4 (Homo sapiens); test: PROTAC activity at BRD4/VHL E3 ligase in human LS174T dbet1 resistant cells assessed as MYC protein expression at 500 to 1000 nM for 24 hrs by Western blot analysis; type: cell-based; conditions: dose 500-1000 nM
How it was run: (§2)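 Resistant LS174t cells were derived by four months' exposure to rising dBET1 concentrations, with outgrowing cells expanded. Resistant and parental cells were then treated and analysed for BRD4 and MYC protein by western blot (GAPDH/β-actin control) and for MYC mRNA by qPCR normalised to PPIA/ACTB (ΔΔCq).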

[3] = molecular target: T1, von Hippel-Lindau disease tumor suppressor/Bromodomain-containing protein 4 (Homo sapiens); test: PROTAC activity at BRD4/VHL E3 ligase in human HCT116 p53-/- cells assessed as decrease in MYC protein expression at 5 to 10 uM for 24 hrs by Western blot analysis; type: cell-based; conditions: HCT-116, dose 5-10 µM
How it was run: (§3)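 Eight CRC lines exposed 24 h to PROTAC at 5 or 10 µM (stocks 2 mM in DMSO, diluted in PBS or medium). Lysis in RIPA with protease/phosphatase inhibitors and 2.5 mmol/l DTT; 15 µg protein on 10% SDS-PAGE, semi-dry transfer to nitrocellulose. Anti-BRD4 or anti-MYC at 1:1,000 overnight at 4 °C; GAPDH or β-actin loading control; chemiluminescence.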

[4] = molecular target: T1, von Hippel-Lindau disease tumor suppressor/Bromodomain-containing protein 4 (Homo sapiens); test: PROTAC activity at BRD4/VHL E3 ligase in human DLD-1 cells assessed as decrease in BRD4 protein degradation at 5 to 10 uM for 24 hrs by Western blot analysis; type: cell-based; conditions: dose 5-10 µM; how it was run: as §3
[5] = molecular target: T1, von Hippel-Lindau disease tumor suppressor/Bromodomain-containing protein 4 (Homo sapiens); test: PROTAC activity at BRD4/VHL E3 ligase in human LS174T dbet1 resistant cells assessed as MYC mRNA level at 500 to 1000 nM for 24 hrs by RT-qPCR analysis; type: cell-based; conditions: dose 500-1000 nM; how it was run: as §2
[6] = molecular target: T1, von Hippel-Lindau disease tumor suppressor/Bromodomain-containing protein 4 (Homo sapiens); test: PROTAC activity at BRD4/VHL E3 ligase in human LS174T cells assessed as decrease in MYC protein expression at […] for 24 hrs by Western blot analysis; type: cell-based
How it was run: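 LS174t cells (RPMI 1640, 10% FCS) were exposed to 1 nM–10 µM for 24 h. Lysates in RIPA with inhibitors and 2.5 mmol/l DTT; 15 µg protein was run on 10% SDS-PAGE and transferred to nitrocellulose. BRD4 or MYC primary antibodies were used at 1:1,000 overnight at 4 °C, HRP secondary 1:10,000, and GAPDH/β-actin as loading control. Detection was by chemiluminescence.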

[7] = molecular target: T1, von Hippel-Lindau disease tumor suppressor/Bromodomain-containing protein 4 (Homo sapiens); test: PROTAC activity at BRD4/VHL E3 ligase in human LS174T cells assessed as BRD4 protein degradation at 1 µM for 2 hrs by Immunofluorescence analysis
[8] = molecular target: T1, von Hippel-Lindau disease tumor suppressor/Bromodomain-containing protein 4 (Homo sapiens); test: PROTAC activity at BRD4/VHL E3 ligase in human fibroblast cells assessed as decrease in BRD4 protein degradation at 100 to 250 nM for 24 hrs by Western blot analysis; type: cell-based; conditions: dose 100-250 nM
How it was run: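 Normal human dermal fibroblasts in 10% FCS medium were treated with 100 or 250 nM PROTAC. BRD4 and MYC protein were assessed by western blot (15 µg RIPA lysate, 10% SDS-PAGE, primary 1:1,000 overnight at 4 °C), with GAPDH/β-actin as loading control.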

[9] = molecular target: T1, von Hippel-Lindau disease tumor suppressor/Bromodomain-containing protein 4 (Homo sapiens); test: PROTAC activity at BRD4/VHL E3 ligase in human COLO 320 cells assessed as decrease in BRD4 protein degradation at 5 to 10 uM for 24 hrs by Western blot analysis; type: cell-based; conditions: dose 5-10 µM; how it was run: as §3
[10] = molecular target: T1, von Hippel-Lindau disease tumor suppressor/Bromodomain-containing protein 4 (Homo sapiens); test: PROTAC activity at BRD4/VHL E3 ligase in human LS174T cells assessed as BRD4 protein degradation at 250 nM for 2 hrs and measured 22 hrs after washout by Western blot analysis; type: cell-based
How it was run: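 LS174t cells were exposed to PROTAC for 2 h. For washout, the PROTAC was removed by changing the culture medium and cells were harvested 22 h later. BRD4 was assessed by western blot (15 µg lysate, 10% SDS-PAGE, chemiluminescence), normalised against GAPDH/β-actin.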

[11] = molecular target: T1, von Hippel-Lindau disease tumor suppressor/Bromodomain-containing protein 4 (Homo sapiens); test: PROTAC activity at BRD4/VHL E3 ligase in human SW480 cells assessed as decrease in BRD4 protein degradation at 5 to 10 uM for 24 hrs by Western blot analysis; type: cell-based; conditions: dose 5-10 µM; how it was run: as §1
[12] = molecular target: T2, Protein cereblon/Bromodomain-containing protein 4 (Homo sapiens) (UniProt O60885+Q96SW2); test: PROTAC activity at BRD4/Cereblon in human SW480 cells assessed as decrease in BRD4 protein degradation at 5 to 10 uM for 24 hrs by Western blot analysis; type: cell-based; conditions: dose 5-10 µM; how it was run: as §3
[13] = molecular target: T2, Protein cereblon/Bromodomain-containing protein 4 (Homo sapiens); test: PROTAC activity at BRD4/Cereblon in human HT-29 cells assessed as decrease in MYC protein expression at 5 to 10 uM for 24 hrs by Western blot analysis; type: cell-based; conditions: dose 5-10 µM; how it was run: as §3
[14] = molecular target: T2, Protein cereblon/Bromodomain-containing protein 4 (Homo sapiens); test: PROTAC activity at BRD4/Cereblon in human LS174T cells assessed as BRD4 protein degradation at 1 uM for 2 hrs by Immunofluorescence analysis
[15] = molecular target: T2, Protein cereblon/Bromodomain-containing protein 4 (Homo sapiens); test: PROTAC activity at BRD4/Cereblon in human LS174T cells assessed as complete BRD4 protein degradation at […] for 24 hrs by Western blot analysis; type: cell-based
How it was run: (§4)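 Cells treated 24 h across 1 nM–10 µM range (fibroblasts at 500/1000 nM). Immunoblot: RIPA lysate with 2.5 mmol/l DTT, 15 µg per lane on 10% SDS-PAGE, nitrocellulose, 5% milk block 1 h. BRD4 or MYC primary 1:1,000 overnight at 4 °C, HRP secondary 1:10,000 for 60 min; GAPDH/β-actin loading control; ECL detection.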

[16] = molecular target: T2, Protein cereblon/Bromodomain-containing protein 4 (Homo sapiens); test: PROTAC activity at BRD4/Cereblon in human LS174T-dbet1 resistant cells assessed as MYC protein expression at 500 to 1000 nM for 24 hrs by Western blot analysis; type: cell-based; conditions: dose 500-1000 nM
[17] = molecular target: T2, Protein cereblon/Bromodomain-containing protein 4 (Homo sapiens); test: PROTAC activity at BRD4/Cereblon in human fibroblast cells assessed as effect on MYC protein expression at 500 to 1000 nM for 24 hrs by Western blot analysis; type: cell-based; conditions: dose 500-1000 nM; how it was run: as §4
[18] = molecular target: T2, Protein cereblon/Bromodomain-containing protein 4 (Homo sapiens); test: PROTAC activity at BRD4/Cereblon in human LS174T cells assessed as BRD4 protein degradation at 250 to 500 nM pretreated with thalidomide for 4 hrs by Western blot analysis; type: cell-based; conditions: dose 250-500 nM
[19] = molecular target: T2, Protein cereblon/Bromodomain-containing protein 4 (Homo sapiens); test: PROTAC activity at BRD4/Cereblon in human Caco-2 cells assessed as decrease in BRD4 protein degradation at 5 to 10 uM for 24 hrs by Western blot analysis; type: cell-based; conditions: dose 5-10 µM; how it was run: as §3

T2 sequence (Q96SW2 whole entry, looked up, other chains not shown): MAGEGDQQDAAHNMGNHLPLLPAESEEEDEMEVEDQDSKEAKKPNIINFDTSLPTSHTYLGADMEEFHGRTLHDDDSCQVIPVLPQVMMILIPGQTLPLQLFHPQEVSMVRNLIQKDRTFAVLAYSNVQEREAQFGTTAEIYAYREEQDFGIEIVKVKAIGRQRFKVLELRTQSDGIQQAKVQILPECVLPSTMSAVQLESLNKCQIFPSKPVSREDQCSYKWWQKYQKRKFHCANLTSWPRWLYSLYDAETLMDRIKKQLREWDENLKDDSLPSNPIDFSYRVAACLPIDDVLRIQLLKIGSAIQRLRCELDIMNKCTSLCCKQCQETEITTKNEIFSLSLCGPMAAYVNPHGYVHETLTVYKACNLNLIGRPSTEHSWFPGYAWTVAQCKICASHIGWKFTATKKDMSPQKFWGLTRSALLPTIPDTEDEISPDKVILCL
T1 sequence (P40337 whole entry, looked up, other chains not shown): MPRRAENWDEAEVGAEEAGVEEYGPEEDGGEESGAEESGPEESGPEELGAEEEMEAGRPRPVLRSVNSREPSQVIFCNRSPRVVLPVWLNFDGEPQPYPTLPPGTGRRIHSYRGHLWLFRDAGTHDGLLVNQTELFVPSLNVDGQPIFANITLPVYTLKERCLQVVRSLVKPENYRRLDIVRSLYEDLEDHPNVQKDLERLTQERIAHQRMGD

SMILES | Activity [1] | Activity [2] | Activity [3] | Activity [4] | Activity [5] | Activity [6] | Activity [7] | Activity [8] | Activity [9] | Activity [10] | Activity [11] | Activity [12] | Activity [13] | Activity [14] | Activity [15] | Activity [16] | Activity [17] | Activity [18] | Activity [19]
Cc1ncsc1-c1ccc(CNC(=O)[C@@H]2C[C@@H](O)CN2C(=O)[C@@H](NC(=O)COCCOCCOCCNC(=O)C[C@@H]2N=C(c3ccc(Cl)cc3)c3c(sc(C)c3C)-n3c(C)nnc32)C(C)(C)C)cc1 | Active | Active | Active | inactive | Active | Active | Active | Active | Active | inactive | Active |  |  |  |  |  |  |  | 
Cc1sc2c(c1C)C(c1ccc(Cl)cc1)=N[C@@H](CC(=O)NCCCCNC(=O)COc1cccc3c1C(=O)N(C1CCC(=O)NC1=O)C3=O)c1nnc(C)n1-2 (some centres undefined) |  |  |  |  |  |  |  |  |  |  |  | inactive | Active | Active | Active | inactive | inactive | inactive | Active
